# From PubChem BioAssay
# BAP1 block: inhibitors of human BAP1 deubiquitinase. actives 0.48% (n = 72,000). calls only at 20 µM. recombinant BAP1, Ub-AMC hydrolysis fluorescence kinetic; stronger effect = lower value;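 active = activity remaining at or below 50% of control, provided the compound also passes the data quality filters; inactive = the rest, including low values that fail the filters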;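 also: 100% = DMSO wells rate and 0% = substrate alone blank rate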
# M1 ag: activates the M1 muscarinic receptor; actives 3% (n = 64,000); B-score at 10 µM; CHO-M1 cells, Fluo-4 calcium fluorescence, agonist mode; stronger effect = higher value;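 active = fluorescence rise, raw or as B-score row- and column-corrected plate score, outside the 99.7% band of its plate's samples, either direction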
# Ecoli tolC: E. coli tolC mutant growth inhibition | growth inhibition, % at 10 µM (by protocol) | E. coli BW25113 tolC mutant growth, OD615 | actives 2.2% (n = 65,000) | AID 573;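 active = growth inhibition at or above a cutoff equal to the mean over every tested compound plus 3 SD, cut at about 60% in these data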;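 also: growth measured after 20 h incubation at 37 °C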
#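 Test system – E. coli BW25113 ΔtolC::kan, tolC deletion mutant strain · Detection – OD at 615 nm · Buffer or medium – LB with kanamycin 50 µg/mL · Times – 20 h compound exposure of bacteria at 37 °C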
# E coli WT exp: growth inhibitors of E. coli BW25113 wild type | actives 0.15% (n = 98,000) | growth inhibition, % at 100 µM | OD600 absorbance;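 active = growth inhibition above about 50% at one test dose, limit read from the data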;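 also: growth measured after 20 h incubation at 37 °C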
# Hsp90 inh: displaces geldanamycin probe from tumor Hsp90; inhibition, % at 30 µM; AID 429; NCI-N417 lysate Hsp90, Cy3B-geldanamycin FP displacement; actives 0.35% (n = 64,000);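 active = inhibition above 50%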;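 also: 0% = tracer plus lysate wells and 100% = tracer alone without lysate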
# M1 antag: antagonists of rat M1 muscarinic receptor; P08482; CHO-M1 cells, Fluo-4 calcium, ACh EC80 antagonist mode; stronger effect = lower value; B-score at 10 µM; actives 3.4% (n = 64,000); AID 628;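 active = calcium fluorescence response, raw or row-and-column corrected B-score, differing from the plate sample mean either way at a set confidence level, mostly lower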
# Target sequence (P08482 whole entry, looked up): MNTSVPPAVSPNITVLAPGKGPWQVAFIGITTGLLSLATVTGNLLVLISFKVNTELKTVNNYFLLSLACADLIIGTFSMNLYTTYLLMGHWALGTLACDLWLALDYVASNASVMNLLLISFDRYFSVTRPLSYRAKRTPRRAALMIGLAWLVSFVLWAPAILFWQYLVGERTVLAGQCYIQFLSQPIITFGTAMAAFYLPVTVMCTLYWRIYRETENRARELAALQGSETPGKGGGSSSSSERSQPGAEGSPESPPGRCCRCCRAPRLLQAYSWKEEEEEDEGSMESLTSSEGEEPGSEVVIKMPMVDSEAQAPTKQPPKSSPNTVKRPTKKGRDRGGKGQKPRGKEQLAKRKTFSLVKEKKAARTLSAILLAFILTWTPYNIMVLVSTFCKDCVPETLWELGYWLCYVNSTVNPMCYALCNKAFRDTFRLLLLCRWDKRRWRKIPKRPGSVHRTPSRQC
# M1 ag confirm: rat M1 muscarinic agonism, confirmation | CHO-M1 cells, Fluo-4 calcium fluorescence, agonist mode; actives lie on both sides | shares compounds with M1 ag | fluorescence change (max-min) at 10 µM | actives 19% (n = 1,700);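 active = fluorescence change differs from the solvent-only DMSO control mean at a set confidence level in both duplicate runs; inconclusive = differs from solvent-only control mean in just one of two runs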;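 also: an EC20 dose of acetylcholine follows compound addition during the same imaging run; raw fluorescence intensity difference in instrument units with no normalization to controls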
# M4 ag counter: activates rat M4 receptor in counter-screen for M1 agonists; shares compounds with M1 ag; CHO M4/Gqi5 cells, Fluo-4 calcium fluorescence, agonist mode; actives lie on both sides; fluorescence change (max-min) at 10 µM; actives 9% (n = 1,700); AID 1741;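 active = fluorescence change differing from the plate's solvent-only control wells at 99.7% confidence in both duplicates, whether higher or lower; inconclusive = differs from solvent controls in only one of two duplicates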
# An asterisk follows results filed as active; i = inactive; ? = inconclusive; . = not tested or not shown. Sampled rows, rich in hits. Any-hit rate of the full collection: about 5.1%.
SMILES,BAP1 block,M1 ag,Ecoli tolC,E coli WT exp,Hsp90 inh,M1 antag,M1 ag confirm,M4 ag counter
COCCNC(=O)c1ccccc1NC(=O)C1COc2ccccc2O1 (stereo not given),.,5.65*,-1.1,-1.0,.,-0.286,-29.4*,-120*
COc1ccc(CNC2CC(=O)N(C)C2=O)cc1 (stereo not given),i,3.42*,-10.6,3.0,-2.7,0.219,-14.3,-50.2
CCCCOc1ncnc2c1[nH]c1ccc(F)cc12,i,5.42*,12.7,0.0,-1.3,-2.85,-1.67,-35.1
Cc1nc(-c2coc3c(C)c(O)ccc3c2=O)cs1,i,.,.,.,.,.,.,.
CCc1ccc(Cn2nnc(C(=O)NCc3ccccc3OC)c2N)cc1,i,2.18*,4.1,-7.0,-5.7,0.141,-28.9,-23.3
COC(=O)CSc1cc(SCC(=O)OC)c(C#N)c(SCC(=O)OC)c1,i,9.5*,-10.2,-4.0,-2.3,-1.11,-21.3,-63.9*
COc1ccc(CCNc2oc(-c3ccccc3OC)nc2C#N)cc1OC,.,3.57*,30.7,5.0,-1.7,0.353,-21.7,-73.8*
COc1ccc(OC)c(C(=O)CN2CCN(S(=O)(=O)c3ccc(Br)cc3)CC2)c1,i,27.7*,-3.8,-2.0,-2.4,0.406,-25,-21.3
O=C(Nc1ccc(S(=O)(=O)N2CCOCC2)cc1)C1COc2ccccc2O1 (stereo not given),.,8.72*,12.3,7.0,.,-0.852,?,-66.2*
COc1ccc(C2=CC(c3ccc(OC)c(OC)c3)n3nnnc3N2)c(OC)c1 (stereo not given),i,0.95,15.0,-2.0,-3.9,0.73,.,.
O=C(c1cc2nc(-c3ccco3)cc(C(F)(F)F)n2n1)N1CCN(c2ccccn2)CC1,i,2.49*,21.7,-3.0,-7.3,-0.928,?,-48.8
CCOC(=O)c1ccc(NC(=O)CSc2nnc(COc3ccccc3)n2C)cc1,i,0.331,-4.2,-1.0,-1.0,-0.174,.,.
COc1cc(Cl)cc2c1OC1(C=C2)c2ccccc2-c2ccccc2N1C (stereo not given),i,.,.,.,.,.,.,.
CCn1cc(C(=O)NCCc2ccccc2)c(=O)c2cc(F)c(N3CCN(C)CC3)cc21,i,0.454,-1.4,33.0,-6.5,-1.76,.,.
CC(C)Cn1c2c(c(O)c(C(=O)Nc3ccc(F)cc3)c1=O)CCCC2,i,2.98*,5.7,-14.0,-3.8,-0.0509,?,-48.8
CNC(=O)c1ccc(-c2sc3nc(N4CCOCC4)c4c(c3c2N)CCCC4)o1,i,5.83*,29.0,-9.0,8.3,-1.12,-3.73,-68.9*
CCOc1ccc(NS(=O)(=O)c2ccc3[nH]cc(C(=O)NCC4CCCO4)c(=O)c3c2)cc1 (stereo not given),i,0.841,-0.8,-15.0,-0.1,-0.744,.,.
O=C1C2C3CCCC3=C3CCCC3C2C(=O)N1c1ccc(Cl)cc1 (stereo not given),.,4.17*,-0.5,.,-12.7,-0.902,?,-37.6
COc1cccc(Oc2nc(N)[nH]c(=O)c2I)c1,i,.,.,.,.,.,.,.
CCNc1nc(CC)nc2c1oc1ccccc12,.,-1.05,8.0,-1.0,.,-1.32,.,.
CCOC(=O)c1cn(-c2ccccc2)nc1-c1ccncc1,i,2.2*,-6.3,-18.0,-1.0,-0.244,?,?
O=C(O)c1ccc2c(c1)N(Cc1ccccc1)C(=O)c1ccccc1S2=O (stereo not given),i,-0.196,-23.5,4.0,1.1,0.443,.,.
CCc1nnc(NC(=O)c2cc([N+](=O)[O-])ccc2Cl)s1,i,.,.,.,.,.,.,.
CCN=C(Nc1cccc(F)c1)SC1CC(=O)N(c2ccc(OC)cc2)C1=O (stereo not given),i,4.84*,-2.1,-3.0,-0.1,-2.21,-13.9,-28.1
CCN1C(=O)c2cccc3c(NC(=O)c4ccc5c(c4)OCCO5)ccc1c23,i,8.95*,-17.9,-21.0,-3.6,0.0359,2.75,134*
Cn1c(CC2C(=O)Nc3ccc(Br)cc32)nc2ccccc2c1=O (stereo not given),i,1.98*,13.2,10.0,-11.1,-0.295,?,-23.1
COc1ccccc1C1NC(=O)NC(C)=C1C(=O)OCc1ccc(C)cc1 (stereo not given),i,.,.,.,.,.,.,.
